Experimental data as given in ChEMBL document CHEMBL5674876, “Epigenetic Activation of Pro-angiogenic Signaling Pathways in Human Endothelial Progenitors Increases Vasculogenesis” (Stem Cell Reports, 2017).
Active and inactive are the calls of the source.

How the values were obtained:
[1] = test system: HUVEC; test: Effect on pro-angiogenic property in human umbilical cord derived endothelial colony forming cells assessed as cell migration treated for 10 hrs measured by crystal violet staining analysis based gap closure assay; type: functional; details: dose 2.5-20 nM
[2] = test system: HUVEC; test: Effect on pro-angiogenic property in human umbilical cord derived endothelial colony forming cells assessed as formation of capillary network on matrigel at 2.5 to 500 nM; type: functional, cell-based; details: dose 2.5-500 nM
How it was run: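 Drug- or vehicle-pretreated ECFCs seeded at 5,000 cells/well on phenol-red-free growth-factor-reduced Matrigel in duplicate; after 24 hr stained with 5 μg/mL calcein 5 min at 37°C, imaged at 2.5×. Total tube length expressed as percentage of vehicle control ±SEM, three independent experiments.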

[3] = test system: HUVEC; test: Effect on pro-angiogenic property in human umbilical cord derived endothelial colony forming cells assessed as increase in DLL1 level by qRT-PCR analysis; type: functional, cell-based
[4] = test system: HUVEC; test: Effect on pro-angiogenic property in human umbilical cord derived endothelial colony forming cells assessed as increase in SHH level by qRT-PCR analysis; type: functional, cell-based

Measured: Activity

Cc1[nH]c2ccccc2c1CCNCc1ccc(/C=C/C(=O)NO)cc1
active: [1] Dose-Dependent Effect | [2] Dose-Dependent Effect | [3] | [4]
